# Measured values taken from ChEMBL document CHEMBL4373725, “Structure Kinetics Relationships and Molecular Dynamics Show Crucial Role for Heterocycle Leaving Group in Irreversible Diacylglycerol Lipase Inhibitors” (J Med Chem, 2019).
# How the values were obtained:
# [1] = biological target: T1, Diacylglycerol lipase-alpha (Mus musculus, UniProt Q6WQJ1); test: Inhibition of mouse DAGL-alpha expressed in HEK293T cell membranes assessed as inhibition constant without pre-incubation, measured continuously from t=0 with 600 uM PNP-butyrate by surrogate substrate assay
# T1 sequence (Q6WQJ1 whole entry): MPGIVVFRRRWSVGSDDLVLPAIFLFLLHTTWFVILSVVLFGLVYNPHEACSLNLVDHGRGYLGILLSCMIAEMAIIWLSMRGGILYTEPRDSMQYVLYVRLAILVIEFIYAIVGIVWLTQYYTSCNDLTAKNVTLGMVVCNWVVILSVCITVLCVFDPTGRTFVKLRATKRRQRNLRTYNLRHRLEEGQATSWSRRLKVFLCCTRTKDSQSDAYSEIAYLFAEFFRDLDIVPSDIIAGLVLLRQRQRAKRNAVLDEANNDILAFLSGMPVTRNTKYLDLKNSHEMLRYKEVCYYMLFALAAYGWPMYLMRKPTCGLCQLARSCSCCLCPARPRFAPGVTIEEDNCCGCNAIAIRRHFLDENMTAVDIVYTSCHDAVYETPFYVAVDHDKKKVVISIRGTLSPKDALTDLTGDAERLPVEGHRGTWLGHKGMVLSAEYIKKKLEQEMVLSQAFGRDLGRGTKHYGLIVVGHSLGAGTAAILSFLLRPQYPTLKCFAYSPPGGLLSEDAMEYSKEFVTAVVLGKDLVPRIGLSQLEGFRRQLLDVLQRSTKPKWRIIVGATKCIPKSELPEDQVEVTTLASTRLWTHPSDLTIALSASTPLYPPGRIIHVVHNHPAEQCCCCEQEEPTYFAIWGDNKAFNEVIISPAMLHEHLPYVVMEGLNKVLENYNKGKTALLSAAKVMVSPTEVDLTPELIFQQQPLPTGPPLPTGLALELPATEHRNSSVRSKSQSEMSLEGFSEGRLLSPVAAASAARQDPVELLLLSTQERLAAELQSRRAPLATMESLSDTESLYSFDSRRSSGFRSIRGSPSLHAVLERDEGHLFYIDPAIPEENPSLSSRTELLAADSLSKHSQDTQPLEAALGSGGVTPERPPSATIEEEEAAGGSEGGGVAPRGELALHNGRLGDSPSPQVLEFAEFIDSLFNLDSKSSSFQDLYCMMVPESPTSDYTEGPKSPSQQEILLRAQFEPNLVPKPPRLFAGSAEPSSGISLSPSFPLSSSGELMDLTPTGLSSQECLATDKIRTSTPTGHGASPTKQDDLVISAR
# [2] = biological target: T1, Diacylglycerol lipase-alpha; test: Inhibition of mouse DAGL-alpha expressed in HEK293T cell membranes pre-incubated for 20 mins before PNP-butyrate substrate addition and measured after 30 mins by surrogate substrate assay; assay type: cell-based
# Summary of the method: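 mDAGL-α membrane fraction from transiently transfected HEK293T cells, at 0.05 μg/μL final, in 50 mM Hepes pH 7.2. Inhibitor in DMSO was preincubated 20 min, then PNP-butyrate was added (0.3 mM final; 5% DMSO final). After 30 min at 20 °C, OD was read at 420 nm. Background from 10 μM THL was subtracted and values normalized to DMSO control. Plates were kept if Z′ > 0.6. N = 2, n = 2.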
# [3] = biological target: T2, Diacylglycerol lipase-alpha (Mus musculus) (UniProt Q6WQJ1); test: Inhibition of mouse DAGL-alpha expressed in HEK293T cell membranes assessed as inactivation constant measured continuously from t=0 without pre-incubation by kinetic PNP-butyrate substrate assay
# T2 sequence (whole entry): T1 sequence (Q6WQJ1 whole entry)
# [4] = biological target: T2, Diacylglycerol lipase-alpha (Mus musculus); test: Inhibition of mouse DAGL-alpha expressed in HEK293T cell membranes assessed as inactivation constant pre-incubated for 20 mins before PNP-butyrate substrate addition and measured after 30 mins by surrogate substrate assay; assay type: cell-based
# [5] = Dissociation constant, pKa of the compound; assay type: physicochemical
Structure (SMILES),Ki [1] [nM],IC50 ([2]; read-out: pIC50 (converted)) [nM],Kinact [3] [min⁻¹],Kinact [4] [min⁻¹],pKa [5],IC50 ([2]; read-out: IC50) [nM]
O=C(N1CCCCC1Cc1ccccc1)n1cc(-c2ccc(-c3ccccc3)cc2)nn1 (stereo unspecified),0.35,< 1,,0.08,,
O=C(N1CCCC[C@@H]1Cc1ccccc1)n1cnc(C(O)(c2ccc(F)cc2)c2ccc(F)cc2)c1,,> 31600,,,14.4,
O=C(N1CCCC[C@@H]1Cc1ccccc1)n1ccc(C(O)(c2ccc(F)cc2)c2ccc(F)cc2)n1,10800,,,0.08,14.2,210
O=C(N1CCCC[C@@H]1Cc1ccccc1)n1cc(C(O)(c2ccc(F)cc2)c2ccc(F)cc2)nn1,339,3.8,,0.32,9.3,
O=C(N1CCCC[C@@H]1Cc1ccccc1)n1cnc(C(O)(c2ccc(F)cc2)c2ccc(F)cc2)n1,13800,,,0.075,10,3400

# Further compounds by falling Ki [1], results first:
Ki [1] [nM],IC50 ([2]; read-out: pIC50 (converted)) [nM],Kinact [3] [min⁻¹],Kinact [4] [min⁻¹],pKa [5],IC50 ([2]; read-out: IC50) [nM],Structure (SMILES)
10.4,3.02,,0.22,9.3,,O=C(N1CCCC[C@@H]1Cc1ccccc1)n1ncc(C(O)(c2ccc(F)cc2)c2ccc(F)cc2)n1
0.27,< 1,0.058,,,,C#CCO[C@@H]1CC[C@H](Cc2ccccc2)N(C(=O)n2ncc(C(O)(c3ccc(F)cc3)c3ccc(F)cc3)n2)C1
0.23,2.51,,,,,Cc1ccc(-c2cnc3nc(C(=O)CCCCCc4ccccc4)oc3c2)cc1
